Source: ChEMBL document CHEMBL5154665, “Design, synthesis, biochemical evaluation, radiolabeling and in vivo imaging with high affinity class-IIa histone deacetylase inhibitor for molecular imaging and targeted therapy” (Eur J Med Chem, 2022)

Columns and labels:
[1] = target: T1, Class 1 histone deacetylase (Homo sapiens, UniProt Q13547+O15379+Q92769+Q9BY41); test: Inhibition of HDAC class 1 in human THP-1 cells using TFA-lysine as fluorogenic substrate by fluorescence microplate reader assay; type: cell-based
[2] = target: Histone deacetylase 2 (Homo sapiens, UniProt Q92769); test: Inhibition of recombinant human HDAC2 using fluorogenic substrate by fluorescence microplate reader assay
Histone deacetylase 2, sequence (Q92769 whole entry, canonical isoform): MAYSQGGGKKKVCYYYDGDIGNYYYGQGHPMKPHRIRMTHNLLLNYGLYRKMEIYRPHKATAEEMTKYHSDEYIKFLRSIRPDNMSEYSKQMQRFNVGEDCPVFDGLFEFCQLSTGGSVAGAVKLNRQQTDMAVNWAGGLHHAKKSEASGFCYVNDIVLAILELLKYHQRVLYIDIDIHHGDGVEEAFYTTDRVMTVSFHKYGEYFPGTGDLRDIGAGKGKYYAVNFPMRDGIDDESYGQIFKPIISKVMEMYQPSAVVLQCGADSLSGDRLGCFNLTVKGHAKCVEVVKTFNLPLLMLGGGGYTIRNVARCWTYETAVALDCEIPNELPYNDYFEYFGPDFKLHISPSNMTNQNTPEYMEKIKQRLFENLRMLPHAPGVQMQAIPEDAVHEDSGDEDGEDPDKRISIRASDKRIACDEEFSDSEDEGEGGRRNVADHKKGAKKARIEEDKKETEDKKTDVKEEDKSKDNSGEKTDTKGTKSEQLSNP
Procedure, shortened: (§1)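 Recombinant human HDAC isoforms were tested at 9 inhibitor dilutions in commercial fluorogenic enzyme kits, per the manufacturer's protocol. For class IIa enzymes, deacetylation of a TFA-lysine substrate lets trypsin release a fluorophore, read on a microplate reader. IC50 came from a nonlinear fit of % HDAC activity inhibition against compound concentration.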

[3] = target: Histone deacetylase 9 (Homo sapiens, UniProt Q9UKV0); test: Inhibition of recombinant human HDAC9 using fluorogenic substrate by fluorescence microplate reader assay; procedure, shortened: as §1
Histone deacetylase 9, sequence (Q9UKV0 whole entry): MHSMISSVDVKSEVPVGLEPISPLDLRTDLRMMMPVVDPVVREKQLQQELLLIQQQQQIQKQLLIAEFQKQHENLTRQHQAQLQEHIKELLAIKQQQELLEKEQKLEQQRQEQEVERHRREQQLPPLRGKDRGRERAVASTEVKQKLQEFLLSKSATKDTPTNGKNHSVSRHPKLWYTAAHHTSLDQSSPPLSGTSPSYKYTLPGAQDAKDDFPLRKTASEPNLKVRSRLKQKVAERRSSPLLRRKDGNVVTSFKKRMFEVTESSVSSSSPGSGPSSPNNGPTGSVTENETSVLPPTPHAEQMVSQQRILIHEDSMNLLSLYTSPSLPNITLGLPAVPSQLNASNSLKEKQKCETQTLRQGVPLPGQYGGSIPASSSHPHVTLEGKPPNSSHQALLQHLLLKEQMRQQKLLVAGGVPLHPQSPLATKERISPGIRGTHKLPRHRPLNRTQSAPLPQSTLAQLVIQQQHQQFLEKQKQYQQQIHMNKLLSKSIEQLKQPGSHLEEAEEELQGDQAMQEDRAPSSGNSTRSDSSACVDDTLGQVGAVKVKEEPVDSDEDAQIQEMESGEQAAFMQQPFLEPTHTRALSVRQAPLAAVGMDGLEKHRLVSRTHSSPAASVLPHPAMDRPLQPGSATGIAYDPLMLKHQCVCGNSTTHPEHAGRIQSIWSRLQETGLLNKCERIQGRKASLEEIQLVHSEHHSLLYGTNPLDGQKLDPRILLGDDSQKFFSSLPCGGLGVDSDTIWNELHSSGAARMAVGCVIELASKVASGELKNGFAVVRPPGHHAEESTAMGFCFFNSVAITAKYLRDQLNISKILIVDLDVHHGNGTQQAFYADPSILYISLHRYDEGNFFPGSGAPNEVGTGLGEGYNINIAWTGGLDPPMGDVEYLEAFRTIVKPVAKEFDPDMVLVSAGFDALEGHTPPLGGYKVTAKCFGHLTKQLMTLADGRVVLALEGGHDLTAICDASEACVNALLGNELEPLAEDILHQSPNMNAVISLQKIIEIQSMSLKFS

[4] = target: T1, Class 1 histone deacetylase; test: Inhibition of HDAC class 1 in human HT-29 cells using […] as fluorogenic substrate by fluorescence microplate reader assay; type: cell-based
Procedure, shortened: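 HT-29 cells were plated at 200,000 cells/well in RPMI without phenol red with 0.1% FBS, with 100 µM Boc-Lys-TFA for class IIa or 200 µM Boc-Lys-Ac for class I/IIb. Compounds ran as an 11-point curve (5% final DMSO), with 5 µM trichostatin A as the positive control. Incubation was 3 h at 37 °C, then trypsin developer with Tween 80 for 1 h to lyse cells and release fluorophore.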

[5] = target: Histone deacetylase 5 (Homo sapiens, UniProt Q9UQL6); test: Inhibition of recombinant human HDAC5 using fluorogenic substrate by fluorescence microplate reader assay; procedure, shortened: as §1
Histone deacetylase 5, sequence (Q9UQL6 whole entry): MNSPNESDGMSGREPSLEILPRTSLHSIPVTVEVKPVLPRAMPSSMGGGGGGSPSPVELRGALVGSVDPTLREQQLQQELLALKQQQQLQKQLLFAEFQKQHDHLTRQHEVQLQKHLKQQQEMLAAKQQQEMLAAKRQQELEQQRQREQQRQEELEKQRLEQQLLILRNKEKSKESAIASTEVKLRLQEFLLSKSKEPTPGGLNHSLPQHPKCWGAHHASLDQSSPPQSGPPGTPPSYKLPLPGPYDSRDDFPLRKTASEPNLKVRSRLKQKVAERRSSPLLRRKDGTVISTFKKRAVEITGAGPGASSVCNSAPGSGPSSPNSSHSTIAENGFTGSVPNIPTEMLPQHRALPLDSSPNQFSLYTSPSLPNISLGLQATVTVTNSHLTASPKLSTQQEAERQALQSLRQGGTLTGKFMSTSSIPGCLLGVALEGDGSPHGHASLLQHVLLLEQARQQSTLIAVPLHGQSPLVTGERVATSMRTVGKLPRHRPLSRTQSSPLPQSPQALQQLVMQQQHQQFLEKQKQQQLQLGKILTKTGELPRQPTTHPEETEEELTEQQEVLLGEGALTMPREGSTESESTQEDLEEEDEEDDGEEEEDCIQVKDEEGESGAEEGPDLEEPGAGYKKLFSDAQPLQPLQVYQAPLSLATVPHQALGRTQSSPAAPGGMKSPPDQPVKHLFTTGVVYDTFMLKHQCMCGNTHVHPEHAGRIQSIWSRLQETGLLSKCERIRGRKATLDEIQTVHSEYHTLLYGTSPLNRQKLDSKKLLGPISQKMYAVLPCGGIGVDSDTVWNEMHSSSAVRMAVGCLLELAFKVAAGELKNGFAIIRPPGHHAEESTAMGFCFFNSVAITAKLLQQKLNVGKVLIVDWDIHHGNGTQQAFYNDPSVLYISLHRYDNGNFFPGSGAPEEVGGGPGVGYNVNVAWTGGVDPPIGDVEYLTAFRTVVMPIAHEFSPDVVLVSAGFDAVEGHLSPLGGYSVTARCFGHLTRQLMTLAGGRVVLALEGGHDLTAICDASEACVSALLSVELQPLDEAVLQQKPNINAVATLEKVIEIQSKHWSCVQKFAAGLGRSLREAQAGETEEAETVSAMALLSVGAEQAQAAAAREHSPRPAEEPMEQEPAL

[6] = target: Histone deacetylase 3 (Homo sapiens, UniProt O15379); test: Inhibition of recombinant human HDAC3 using fluorogenic substrate by fluorescence microplate reader assay; procedure, shortened: as §1
Histone deacetylase 3, sequence (O15379 whole entry): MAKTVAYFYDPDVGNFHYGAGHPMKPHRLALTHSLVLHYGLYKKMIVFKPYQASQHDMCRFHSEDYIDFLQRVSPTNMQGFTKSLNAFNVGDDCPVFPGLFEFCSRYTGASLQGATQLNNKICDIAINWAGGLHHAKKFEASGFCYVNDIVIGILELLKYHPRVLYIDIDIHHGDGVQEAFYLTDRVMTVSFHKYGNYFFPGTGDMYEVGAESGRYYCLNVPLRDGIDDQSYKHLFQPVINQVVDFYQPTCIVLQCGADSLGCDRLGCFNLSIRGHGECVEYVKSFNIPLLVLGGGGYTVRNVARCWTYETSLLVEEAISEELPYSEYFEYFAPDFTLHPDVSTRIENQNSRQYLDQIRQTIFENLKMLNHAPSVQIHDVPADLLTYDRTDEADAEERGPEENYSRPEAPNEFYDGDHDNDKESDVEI

[7] = target: T1, Class 1 histone deacetylase; test: Inhibition of HDAC class 1 in human PANC-1 cells using TFA-lysine as fluorogenic substrate by fluorescence microplate reader assay; type: cell-based
[8] = target: Histone deacetylase 4 (Homo sapiens, UniProt P56524); test: Inhibition of recombinant human HDAC4 using fluorogenic substrate by fluorescence microplate reader assay; procedure, shortened: as §1
Histone deacetylase 4, sequence (P56524 whole entry): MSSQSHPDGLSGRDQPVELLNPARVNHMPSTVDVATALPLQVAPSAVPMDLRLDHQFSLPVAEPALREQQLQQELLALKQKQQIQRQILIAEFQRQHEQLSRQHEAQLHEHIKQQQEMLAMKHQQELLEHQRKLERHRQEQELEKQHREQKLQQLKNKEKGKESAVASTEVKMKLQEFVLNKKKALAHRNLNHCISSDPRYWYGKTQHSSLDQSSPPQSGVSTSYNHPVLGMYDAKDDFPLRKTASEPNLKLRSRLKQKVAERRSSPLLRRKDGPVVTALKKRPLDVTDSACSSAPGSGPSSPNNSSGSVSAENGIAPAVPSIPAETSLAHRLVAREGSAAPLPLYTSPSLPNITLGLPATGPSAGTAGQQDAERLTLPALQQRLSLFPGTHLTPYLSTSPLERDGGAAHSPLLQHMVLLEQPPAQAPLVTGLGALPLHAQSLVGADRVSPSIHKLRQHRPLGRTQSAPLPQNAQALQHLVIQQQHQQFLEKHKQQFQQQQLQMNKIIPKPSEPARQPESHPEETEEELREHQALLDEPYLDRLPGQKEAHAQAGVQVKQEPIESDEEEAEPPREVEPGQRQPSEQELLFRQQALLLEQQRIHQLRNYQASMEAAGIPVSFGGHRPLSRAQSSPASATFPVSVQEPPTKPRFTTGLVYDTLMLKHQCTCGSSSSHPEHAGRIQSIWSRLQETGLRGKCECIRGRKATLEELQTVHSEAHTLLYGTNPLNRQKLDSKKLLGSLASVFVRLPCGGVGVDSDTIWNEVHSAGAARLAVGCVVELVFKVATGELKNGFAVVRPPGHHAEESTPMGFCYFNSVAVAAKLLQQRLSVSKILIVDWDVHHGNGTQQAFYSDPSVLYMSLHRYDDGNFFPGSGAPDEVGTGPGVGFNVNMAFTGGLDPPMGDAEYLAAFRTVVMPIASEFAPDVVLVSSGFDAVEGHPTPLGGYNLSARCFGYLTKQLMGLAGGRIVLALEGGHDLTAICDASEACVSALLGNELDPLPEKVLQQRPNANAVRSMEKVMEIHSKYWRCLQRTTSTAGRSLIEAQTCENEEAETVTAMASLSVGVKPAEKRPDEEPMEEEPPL

[9] = Inhibition of HDAC class 2b in human L3.6pl cells using TFA-lysine as fluorogenic substrate by fluorescence microplate reader assay; type: cell-based
[10] = Inhibition of HDAC class 2b in human THP-1 cells using TFA-lysine as fluorogenic substrate by fluorescence microplate reader assay; type: cell-based
[11] = Inhibition of HDAC class 2b in human HT-29 cells using Boc-Lys-Ac as substrate incubated for 3 hrs by microplate reader assay; type: cell-based; conditions: HT-29, 3 h
[12] = target: T2, Histone deacetylase 8 (Homo sapiens, UniProt Q9BY41); test: Inhibition of recombinant human HDAC8 using fluorogenic substrate by fluorescence microplate reader assay; procedure, shortened: as §1
T2 sequence (Q9BY41 whole entry): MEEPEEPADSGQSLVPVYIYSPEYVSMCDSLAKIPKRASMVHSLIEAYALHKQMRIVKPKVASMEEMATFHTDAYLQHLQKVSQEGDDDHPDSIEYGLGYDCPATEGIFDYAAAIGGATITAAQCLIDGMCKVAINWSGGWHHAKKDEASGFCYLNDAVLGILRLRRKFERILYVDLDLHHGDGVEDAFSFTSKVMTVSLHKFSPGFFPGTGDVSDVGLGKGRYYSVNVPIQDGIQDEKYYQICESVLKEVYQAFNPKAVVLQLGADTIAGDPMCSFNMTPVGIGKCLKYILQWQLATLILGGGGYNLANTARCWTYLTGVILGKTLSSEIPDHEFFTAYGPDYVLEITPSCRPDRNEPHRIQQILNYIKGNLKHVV

[13] = Inhibition of HDAC class 2a in human HT-29 cells using Boc-Lys-TFA as substrate incubated for 3 hrs by microplate reader assay; type: cell-based; conditions: HT-29, 3 h
[14] = target: Histone deacetylase 1 (Homo sapiens, UniProt Q13547); test: Inhibition of recombinant human HDAC1 using fluorogenic substrate by fluorescence microplate reader assay; procedure, shortened: as §1
Histone deacetylase 1, sequence (Q13547 whole entry): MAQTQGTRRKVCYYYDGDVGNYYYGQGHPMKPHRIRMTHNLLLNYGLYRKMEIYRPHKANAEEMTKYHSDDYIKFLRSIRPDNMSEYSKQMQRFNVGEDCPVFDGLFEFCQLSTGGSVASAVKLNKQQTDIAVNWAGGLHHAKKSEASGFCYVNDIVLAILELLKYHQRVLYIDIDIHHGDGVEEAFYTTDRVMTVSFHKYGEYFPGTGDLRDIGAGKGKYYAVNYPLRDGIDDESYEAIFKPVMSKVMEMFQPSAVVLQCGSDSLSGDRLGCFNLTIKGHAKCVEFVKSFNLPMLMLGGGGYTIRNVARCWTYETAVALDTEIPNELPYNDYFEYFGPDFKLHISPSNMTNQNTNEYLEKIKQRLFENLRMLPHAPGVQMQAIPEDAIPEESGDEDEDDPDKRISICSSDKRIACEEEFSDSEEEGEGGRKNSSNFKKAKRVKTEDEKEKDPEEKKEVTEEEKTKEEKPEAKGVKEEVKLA

[15] = target: T3, Histone deacetylase 11 (Homo sapiens, UniProt Q96DB2); test: Inhibition of recombinant human HDAC11 using fluorogenic substrate by fluorescence microplate reader assay; procedure, shortened: as §1
T3 sequence (Q96DB2 whole entry): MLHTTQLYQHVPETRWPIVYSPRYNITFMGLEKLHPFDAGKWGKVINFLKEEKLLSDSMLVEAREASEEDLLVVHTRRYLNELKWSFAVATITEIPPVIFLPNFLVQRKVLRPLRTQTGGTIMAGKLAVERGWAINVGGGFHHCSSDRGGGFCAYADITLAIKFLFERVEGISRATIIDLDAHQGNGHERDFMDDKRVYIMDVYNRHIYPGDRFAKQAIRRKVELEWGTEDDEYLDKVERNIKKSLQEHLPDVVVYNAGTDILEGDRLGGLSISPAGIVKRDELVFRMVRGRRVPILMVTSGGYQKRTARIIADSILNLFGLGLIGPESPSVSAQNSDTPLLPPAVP

**Q.** For CC(C)(CNC(=O)c1cccc(-c2noc(C(F)(F)F)n2)c1)c1coc(-c2ccccc2)n1, which IC50 [1] is on record?
**A.** The IC50 was greater than 5 µM.

**Q.** And the IC50 [2]?
**A.** The IC50 was greater than 5 µM.

**Q.** What about the IC50 [3] of the same molecule?
**A.** The IC50 was 0.0024 µM.

**Q.** And the IC50 [4]?
**A.** Its IC50 is greater than 5 µM.

**Q.** What about the IC50 [5] of the same molecule?
**A.** Its IC50 is 0.148 µM.

**Q.** What about the IC50 [6] of the same molecule?
**A.** Its IC50 is greater than 5 µM.

**Q.** What about the IC50 [7] of the same molecule?
**A.** Its IC50 is greater than 5 µM.

**Q.** And the IC50 [8]?
**A.** Its IC50 is 0.128 µM.

**Q.** What about the IC50 [9] of the same molecule?
**A.** The IC50 was greater than 5 µM.

**Q.** And the IC50 [10]?
**A.** Its IC50 is greater than 5 µM.

**Q.** What about the IC50 [11] of the same molecule?
**A.** Its IC50 is greater than 50 µM.

**Q.** What about the IC50 [12] of the same molecule?
**A.** The IC50 was greater than 5 µM.

**Q.** And the IC50 [13]?
**A.** The IC50 was 1 µM.

**Q.** What about the IC50 [14] of the same molecule?
**A.** The IC50 was greater than 5 µM.

**Q.** And the IC50 [15]?
**A.** The IC50 was greater than 5 µM.
